Converted amounts (≈) assume the structure as drawn. The source made the active and inactive calls. The calls are words filed in the database; no cut-off is given here.
Experiments:
[1] = target: T1, Cell division protein FtsZ (Staphylococcus aureus) (UniProt P0A031); assay: Inhibition of Staphylococcus aureus FtsZ assessed as cellular desegregation at 0.5 ug/ml after overnight incubation by phase-contrast light microscopic analysis
T1 sequence (whole entry): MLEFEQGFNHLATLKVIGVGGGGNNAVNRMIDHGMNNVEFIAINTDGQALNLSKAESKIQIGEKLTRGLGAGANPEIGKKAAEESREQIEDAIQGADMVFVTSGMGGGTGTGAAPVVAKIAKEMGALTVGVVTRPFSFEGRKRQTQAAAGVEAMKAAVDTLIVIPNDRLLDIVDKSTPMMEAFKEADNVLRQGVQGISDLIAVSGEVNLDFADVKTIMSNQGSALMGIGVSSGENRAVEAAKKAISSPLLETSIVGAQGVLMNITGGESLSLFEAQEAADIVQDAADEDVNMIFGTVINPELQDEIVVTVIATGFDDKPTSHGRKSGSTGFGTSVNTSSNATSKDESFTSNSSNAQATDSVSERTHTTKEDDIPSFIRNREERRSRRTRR
Summary of the method: (§1)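 S. aureus grown overnight with compound at levels starting from the previously determined MIC. Untreated cultures served as negative control. Examined by phase-contrast microscopy at 630×.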

[2] = tested on: Staphylococcus aureus; assay: Antibacterial activity against […] Staphylococcus aureus ATCC 29213 after 16 hrs by spectrophotometric analysis; type: functional; conditions: ATCC 29213, 16 h
[3] = target: T1, Cell division protein FtsZ (Staphylococcus aureus); assay: Inhibition of Staphylococcus aureus FtsZ assessed as bacterial swelling at 0.5 ug/ml after overnight incubation by phase-contrast light microscopic analysis; summary of the method: as §1
[4] = target: T1, Cell division protein FtsZ (Staphylococcus aureus); assay: Inhibition of Staphylococcus aureus FtsZ assessed as increase in cell volume at 0.5 ug/ml after overnight incubation by phase-contrast light microscopic analysis; summary of the method: as §1
[5] = Therapeutic index, ratio of TD90 for human MRC5 cells to MBC for […] Staphylococcus aureus ATCC 29213; type: cell-based; conditions: read-out: TI
Summary of the method: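 Ratio of TD₉₀ (MTT assay on MRC-5, 24 h exposure) to MBC against MRSA ATCC 29213 (LB tube assay, wash-out and overnight regrowth by OD600).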

[6] = Cytotoxicity against human MRC5 cells assessed as reduction in cell viability after 24 hrs by MTT assay; type: toxicity, cell-based; conditions: mrc5, 24 h
Summary of the method: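 MRC-5 lung fibroblasts (DMEM, 10% heat-inactivated calf serum, 37 °C, 5% CO₂) at 10⁴ cells/well were exposed 24 h to twofold serial dilutions in DMEM. Then 1 mg/ml MTT in serum-free DMEM for 3 h, DMSO solubilisation, A570. Cytotoxicity % = 100 − (sample OD/untreated OD) × 100; TD₅₀/TD₉₀ are concentrations cutting viability 50/90%.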

[7] = target: T1, Cell division protein FtsZ (Staphylococcus aureus); assay: Inhibition of Staphylococcus aureus FtsZ assessed as cellular desegregation at 1 ug/ml after overnight incubation by phase-contrast light microscopic analysis; summary of the method: as §1
[8] = target: T1, Cell division protein FtsZ (Staphylococcus aureus); assay: Inhibition of Staphylococcus aureus FtsZ assessed as cellular desegregation at 1 ug/ml after 16 hrs by transmission electron microscopic analysis
Summary of the method: (§2)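 S. aureus at 10⁹ cells/ml grown 16 h at 37 °C with compound, untreated control included. Cells were pelleted at 3100 × g for 5 min, fixed in 2.5% glutaraldehyde in 0.1 M Na cacodylate pH 7.4 for 1 h at 4 °C, post-fixed in 1% OsO₄ for 1 h at 4 °C, and examined by TEM for septum and ultrastructure.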

[9] = target: T1, Cell division protein FtsZ (Staphylococcus aureus); assay: Inhibition of Staphylococcus aureus FtsZ assessed as bacterial swelling at 1 ug/ml after overnight incubation by phase-contrast light microscopic analysis; summary of the method: as §1
[10] = target: T1, Cell division protein FtsZ (Staphylococcus aureus); assay: Inhibition of Staphylococcus aureus FtsZ assessed as increase in cell volume at 1 ug/ml after overnight incubation by phase-contrast light microscopic analysis; summary of the method: as §1
[11] = tested on: Mycolicibacterium smegmatis; assay: Inhibition of FtsZ polymerization in GFP-tagged Mycobacterium smegmatis assessed as presence of elongated cells with enlarged bacterial pole at 0.5 ug/ml by fluorescence-based microscopic analysis
Summary of the method: (§3)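 GFP-expressing M. smegmatis or M. tuberculosis grown at subMIC concentrations on glass coverslips in 7H9/ADC/Tween 80. Cells were fixed with phosphate-buffered 4% paraformaldehyde and examined by fluorescence microscopy at 100× for cell morphology.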

[12] = tested on: Enterococcus faecalis; assay: Antibacterial activity against vancomycin-susceptible Enterococcus faecalis clinical isolates after 24 hrs by CLSI […] broth microdilution method; type: functional; conditions: for MBC: read-out: MBC99.9
Summary of the method: (§4)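 CLSI broth microdilution on clinical isolates. Log-phase bacteria in saline at 1–2 × 10⁵ CFU/mL were mixed with compounds diluted in LB, final 0.097–100 μg/mL, for 24 h at 37 °C. MIC is the lowest concentration with total growth inhibition. For MBC, clear wells were plated on sheep-blood agar for 18 h; >99.9% kill versus untreated control. Triplicate.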

[13] = target: T1, Cell division protein FtsZ (Staphylococcus aureus); assay: Inhibition of Staphylococcus aureus FtsZ assessed as alteration in septum formation at 0.25 ug/ml after 16 hrs by transmission electron microscopic analysis; summary of the method: as §2
[14] = tested on: Staphylococcus aureus; assay: Antibacterial activity against methicillin-resistant Staphylococcus aureus clinical isolates after 24 hrs by CLSI […] broth microdilution method; type: functional; conditions: for MBC: read-out: MBC99.9; summary of the method: as §4
[15] = tested on: Enterococcus faecalis; assay: Antibacterial activity against vancomycin-resistant Enterococcus faecalis clinical isolates after 24 hrs by CLSI […] broth microdilution method; type: functional; conditions: for MBC: read-out: MBC99.9; summary of the method: as §4
[16] = tested on: Staphylococcus aureus; assay: Antibacterial activity against methicillin-susceptible Staphylococcus aureus clinical isolates after 24 hrs by CLSI […] broth microdilution method; type: functional; conditions: for MBC: read-out: MBC99.9; summary of the method: as §4
[17] = tested on: Mycobacterium tuberculosis; assay: Inhibition of FtsZ polymerization in GFP-tagged Mycobacterium tuberculosis assessed as presence of elongated cells with enlarged bacterial pole at 8 ug/ml by fluorescence-based microscopic analysis; summary of the method: as §3
[18] = target: T1, Cell division protein FtsZ (Staphylococcus aureus); assay: Inhibition of Staphylococcus aureus FtsZ assessed as cellular desegregation at 0.25 ug/ml after overnight incubation by phase-contrast light microscopic analysis; summary of the method: as §1
[19] = target: T1, Cell division protein FtsZ (Staphylococcus aureus); assay: Inhibition of Staphylococcus aureus FtsZ assessed as increase in cell volume at 0.25 ug/ml after overnight incubation by phase-contrast light microscopic analysis; summary of the method: as §1
[20] = target: T1, Cell division protein FtsZ (Staphylococcus aureus); assay: Inhibition of Staphylococcus aureus FtsZ assessed as bacterial swelling at 0.25 ug/ml after overnight incubation by phase-contrast light microscopic analysis; summary of the method: as §1
[21] = tested on: Mycobacterium tuberculosis; assay: Antitubercular activity against Mycobacterium tuberculosis H37Rv by Alamar blue assay; type: functional
Summary of the method: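 M. tuberculosis in 7H9 medium with ADC and 0.05% Tween 80; MIC by microplate Alamar Blue assay.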

With `C#Cc1ccc2c(c1)OC(COc1ccc(F)c(C(N)=O)c1F)CO2` (stereo not drawn) the inhibition [1] was “Active”, the MBC [2] was 0.625 µg/mL (≈ 1.81 µM) and the MIC [2] was 0.313 µg/mL (≈ 0.906 µM). The inhibition [3] was “Active”, the inhibition [4] was “Active” and the selectivity ratio [5] was 640. It also gave a TD90 [6] of 400 µg/mL.

`N#Cc1ccc2c(c1)OC(COc1ccc(F)c(C(N)=O)c1F)CO2` (stereo not drawn) gave an MBC [2] of 2.5 µg/mL (≈ 7.22 µM) and an MIC [2] of 1.25 µg/mL (≈ 3.61 µM).

With `NC(=O)c1c(F)ccc(OCC2COc3ccc(Br)cc3O2)c1F` (stereo not drawn) the MBC [2] was 0.625 µg/mL (≈ 1.56 µM), the MIC [2] was 0.625 µg/mL (≈ 1.56 µM) and the selectivity ratio [5] was > 1280. For the same compound, the TD90 [6] was > 800 µg/mL.

With `COC(=O)c1ccc2c(c1)OC(COc1ccc(F)c(C(N)=O)c1F)CO2` (stereo not drawn) the MBC [2] was 0.625 µg/mL (≈ 1.65 µM), the MIC [2] was 0.625 µg/mL (≈ 1.65 µM) and the inhibition [7] was “Active”. The inhibition [8] was “Active”, the inhibition [9] was “Active” and the inhibition [10] was “Active”. For the same compound, the selectivity ratio [5] was > 1280 and the TD90 [6] was > 1280 µg/mL.

Work on `NC(=O)c1c(F)ccc(OCc2ccc3c(c2)OCCO3)c1F` yielded an MBC [2] of 100 µg/mL (≈ 311 µM) and an MIC [2] of 100 µg/mL (≈ 311 µM).

With `CCCCCCCCCOc1ccc(F)c(C(N)=O)c1F` the MBC [2] was 1 µg/mL (≈ 3.34 µM), the MIC [2] was 1 µg/mL (≈ 3.34 µM) and the inhibition [11] was “Active”. For the same compound, the MIC90 [12] was 6.25 µg/mL (≈ 20.9 µM), the MBC [12] was 12.5 µg/mL (≈ 41.8 µM) and the inhibition [13] was “Active”. The MIC90 [14] was 0.39 µg/mL (≈ 1.3 µM), the MBC [14] was 0.78 µg/mL (≈ 2.61 µM) and the MIC90 [15] was 12.5 µg/mL (≈ 41.8 µM). It also gave an MBC [15] of 25 µg/mL (≈ 83.5 µM), an MIC90 [16] of 0.19 µg/mL (≈ 0.635 µM) and an MBC [16] of 0.19 µg/mL (≈ 0.635 µM). The inhibition [17] was “Active”, the inhibition [18] was “Active” and the inhibition [19] was “Active”. The inhibition [20] was “Active”, the MIC [21] was 16 µg/mL (≈ 53.4 µM) and the selectivity ratio [5] was > 200. For the same compound, the TD90 [6] was > 200 µg/mL.

Compound `NC(=O)c1c(F)ccc(OCC2COc3ccc(I)cc3O2)c1F` (stereo not drawn) has an MBC [2] of 0.625 µg/mL (≈ 1.4 µM), an MIC [2] of 0.313 µg/mL (≈ 0.7 µM) and an MIC90 [12] of 6.25 µg/mL (≈ 14 µM). The MBC [12] was 12.5 µg/mL (≈ 28 µM), the MIC90 [14] was 0.39 µg/mL (≈ 0.872 µM) and the MBC [14] was 1.56 µg/mL (≈ 3.49 µM). The MIC90 [15] was 6.25 µg/mL (≈ 14 µM), the MBC [15] was 25 µg/mL (≈ 55.9 µM) and the MIC90 [16] was 0.78 µg/mL (≈ 1.74 µM). For the same compound, the MBC [16] was 3.12 µg/mL (≈ 6.98 µM), the selectivity ratio [5] was > 1280 and the TD90 [6] was > 800 µg/mL.

For `C=Cc1ccc2c(c1)OC(COc1ccc(F)c(C(N)=O)c1F)CO2` (stereo not drawn), the MBC [2] was 1.25 µg/mL (≈ 3.6 µM), the MIC [2] was 0.625 µg/mL (≈ 1.8 µM) and the selectivity ratio [5] was > 640. The TD90 [6] was > 800 µg/mL.

Work on `NC(=O)c1c(F)ccc(OCC2COc3ccc(F)cc3O2)c1F` (stereo not drawn) yielded an MBC [2] of 2.5 µg/mL (≈ 7.37 µM) and an MIC [2] of 2.5 µg/mL (≈ 7.37 µM).

For `NC(=O)c1c(F)ccc(OCC2COc3cc(Cl)c(Cl)cc3O2)c1F` (stereo not drawn), the MBC [2] was 5 µg/mL (≈ 12.8 µM), the MIC [2] was 2.5 µg/mL (≈ 6.41 µM) and the MIC90 [12] was 6.25 µg/mL (≈ 16 µM). It also gave an MBC [12] of 50 µg/mL (≈ 128 µM), an MIC90 [14] of 3.12 µg/mL (≈ 8 µM) and an MBC [14] of 6.25 µg/mL (≈ 16 µM). For the same compound, the MIC90 [15] was 12.5 µg/mL (≈ 32 µM), the MBC [15] was 50 µg/mL (≈ 128 µM) and the MIC90 [16] was 3.12 µg/mL (≈ 8 µM). It also gave an MBC [16] of 6.25 µg/mL (≈ 16 µM) and an MIC [21] of 16 µg/mL (≈ 41 µM).

`NC(=O)c1c(F)ccc(OCC2COc3ccccc3C2)c1F` (stereo not drawn) gave an MBC [2] of 100 µg/mL (≈ 313 µM) and an MIC [2] of 100 µg/mL (≈ 313 µM).

Source: ChEMBL document CHEMBL3856196, “3-(Benzodioxan-2-ylmethoxy)-2,6-difluorobenzamides bearing hydrophobic substituents at the 7-position of the benzodioxane nucleus potently inhibit methicillin-resistant Sa and Mtb cell division” (Eur J Med Chem, 2016)
